{"source": "ChEMBL document CHEMBL3792365", "about": "“Dioxol and dihydrodioxin analogs of 2- and 3-phenylacetonitriles as potent anti-cancer agents with nanomolar activity against a variety of human cancer cells” (2016)", "format_in_all_cases": "functional", "key": {"[1]": {"test": "Growth inhibition of human MOLT4 cells after 48 hrs by sulforhodamine B assay", "settings": "MOLT-4, 48 h", "summary_of_the_method": "(§1)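 Five-dose concentration series run across a panel of 60 human tumour cell lines. GI50 is taken as the drug concentration giving a 50% reduction in net protein increase relative to untreated control cells.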"}, "[2]": {"system": "KM12", "test": "Growth inhibition of human KM12 cells at 10 uM after 48 hrs by sulforhodamine B assay", "settings": "KM12, 48 h, values are per cent of control"}, "[3]": {"system": "786-0", "test": "Growth inhibition of human 786-0 cells after 48 hrs by sulforhodamine B assay", "settings": "786-0, 48 h", "summary_of_the_method": "(§2)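 Five-dose testing against a 60-line human tumor cell panel. GI50 is the drug concentration giving a 50% reduction in net protein increase relative to untreated control cells.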"}, "[4]": {"test": "Growth inhibition of human OVCAR4 cells after 48 hrs by sulforhodamine B assay", "settings": "OVCAR-4, 48 h", "summary_of_the_method": "as §1"}, "[5]": {"test": "Growth inhibition of human UACC257 cells at 10 uM after 48 hrs by sulforhodamine B assay", "settings": "UACC-257, 48 h, values are per cent of control"}, "[6]": {"test": "Growth inhibition of human SF295 cells after 48 hrs by sulforhodamine B assay", "settings": "SF-295, 48 h", "summary_of_the_method": "as §1"}, "[7]": {"system": "MDA-MB-435", "test": "Growth inhibition of human MDA-MB-435 cells after 48 hrs by sulforhodamine B assay", "settings": "MDA-MB-435, 48 h", "summary_of_the_method": "as §2"}, "[8]": {"test": "Growth inhibition of human RPMI8226 cells at 10 uM after 48 hrs by sulforhodamine B assay", "settings": "RPMI-8226, 48 h, values are per cent of control"}, "[9]": {"system": "MDA-MB-231", "test": "Growth inhibition of human MDA-MB-231 cells at 10 uM after 48 hrs by sulforhodamine B assay", "settings": "MDA-MB-231, 48 h, values are per cent of control"}, "[10]": {"system": "HT-29", "test": "Growth inhibition of human HT-29 cells at 10 uM after 48 hrs by sulforhodamine B assay", "settings": "HT-29, 48 h, values are per cent of control"}, "[11]": {"system": "MCF7", "test": "Growth inhibition of human MCF7 cells at 10 uM after 48 hrs by sulforhodamine B assay", "settings": "MCF7, 48 h, values are per cent of control"}, "[12]": {"test": "Growth inhibition of human HL-60(TB) cells at 10 uM after 48 hrs by sulforhodamine B assay", "settings": "HL-60, 48 h, values are per cent of control"}, "[13]": {"test": "Growth inhibition of human SW620 cells after 48 hrs by sulforhodamine B assay", "settings": "SW-620, 48 h", "summary_of_the_method": "as §1"}, "[14]": {"system": "Malme-3M", "test": "Growth inhibition of human MALME-3M cells at 10 uM after 48 hrs by sulforhodamine B assay", "settings": "values are per cent of control"}, "[15]": {"test": "Growth inhibition of human OVCAR8 cells at 10 uM after 48 hrs by sulforhodamine B assay", "settings": "OVCAR-8, 48 h, values are per cent of control"}, "[16]": {"test": "Growth inhibition of human UO31 cells at 10 uM after 48 hrs by sulforhodamine B assay", "settings": "UO-31, 48 h, values are per cent of control"}, "[17]": {"system": "MDA-MB-231", "test": "Growth inhibition of human MDA-MB-231 cells after 48 hrs by sulforhodamine B assay", "settings": "MDA-MB-231, 48 h", "summary_of_the_method": "as §2"}, "[18]": {"system": "SR", "test": "Growth inhibition of human SR cells after 48 hrs by sulforhodamine B assay", "summary_of_the_method": "as §1"}, "[19]": {"test": "Growth inhibition of human UACC62 cells after 48 hrs by sulforhodamine B assay", "settings": "UACC-62, 48 h", "summary_of_the_method": "(§3)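 Five-dose testing across the 60-line human tumour cell panel. GI50 is the drug concentration that gives a 50% reduction in net protein increase relative to control cells.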"}, "[20]": {"test": "Growth inhibition of human BT549 cells at 10 uM after 48 hrs by sulforhodamine B assay", "settings": "BT-549, 48 h, values are per cent of control"}, "[21]": {"system": "NCI-H522", "test": "Growth inhibition of human NCI-H522 cells after 48 hrs by sulforhodamine B assay", "settings": "NCI-H522, 48 h", "summary_of_the_method": "as §1"}, "[22]": {"test": "Growth inhibition of human HCC2998 cells after 48 hrs by sulforhodamine B assay", "settings": "HCC 2998, 48 h", "summary_of_the_method": "as §2"}, "[23]": {"system": "SK-MEL-5", "test": "Growth inhibition of human SK-MEL-5 cells at 10 uM after 48 hrs by sulforhodamine B assay", "settings": "SK-MEL-5, 48 h, values are per cent of control"}, "[24]": {"test": "Growth inhibition of human OVCAR3 cells after 48 hrs by sulforhodamine B assay", "settings": "OVCAR-3, 48 h", "summary_of_the_method": "as §1"}, "[25]": {"test": "Growth inhibition of human PC3 cells after 48 hrs by sulforhodamine B assay", "settings": "PC-3, 48 h", "summary_of_the_method": "as §1"}, "[26]": {"system": "A549", "test": "Growth inhibition of human A549/ATCC cells after 48 hrs by sulforhodamine B assay", "settings": "A549, 48 h", "summary_of_the_method": "as §2"}, "[27]": {"system": "CCRF-CEM", "test": "Growth inhibition of human CCRF-CEM cells after 48 hrs by sulforhodamine B assay", "summary_of_the_method": "as §2"}, "[28]": {"test": "Growth inhibition of human LOXIMVI cells at 10 uM after 48 hrs by sulforhodamine B assay", "settings": "LOX IMVI, values are per cent of control"}, "[29]": {"system": "KM12", "test": "Growth inhibition of human KM12 cells after 48 hrs by sulforhodamine B assay", "settings": "KM12, 48 h", "summary_of_the_method": "as §2"}, "[30]": {"test": "Growth inhibition of human SNB19 cells after 48 hrs by sulforhodamine B assay", "settings": "SNB-19, 48 h", "summary_of_the_method": "as §1"}, "[31]": {"test": "Growth inhibition of human HOP62 cells after 48 hrs by sulforhodamine B assay", "settings": "HOP-62, 48 h", "summary_of_the_method": "as §2"}, "[32]": {"system": "A549", "test": "Growth inhibition of human A549/ATCC cells at 10 uM after 48 hrs by sulforhodamine B assay", "settings": "A549, 48 h, values are per cent of control"}, "[33]": {"system": "ACHN", "test": "Growth inhibition of human ACHN cells after 48 hrs by sulforhodamine B assay", "summary_of_the_method": "as §2"}, "[34]": {"test": "Growth inhibition of human SNB75 cells after 48 hrs by sulforhodamine B assay", "settings": "SNB-75, 48 h", "summary_of_the_method": "as §1"}, "[35]": {"test": "Growth inhibition of human UO31 cells after 48 hrs by sulforhodamine B assay", "settings": "UO-31, 48 h", "summary_of_the_method": "as §3"}, "[36]": {"test": "Growth inhibition of human PC3 cells at 10 uM after 48 hrs by sulforhodamine B assay", "settings": "PC-3, 48 h, values are per cent of control"}, "[37]": {"system": "SK-MEL-2", "test": "Growth inhibition of human SK-MEL-2 cells after 48 hrs by sulforhodamine B assay", "settings": "SK-MEL-2, 48 h", "summary_of_the_method": "as §1"}, "[38]": {"test": "Growth inhibition of human MOLT4 cells at 10 uM after 48 hrs by sulforhodamine B assay", "settings": "MOLT-4, 48 h, values are per cent of control"}, "[39]": {"system": "MDA-MB-468", "test": "Growth inhibition of human MDA-MB-468 cells after 48 hrs by sulforhodamine B assay", "settings": "MDA-MB-468, 48 h", "summary_of_the_method": "as §2"}, "[40]": {"test": "Growth inhibition of human HOP92 cells at 10 uM after 48 hrs by sulforhodamine B assay", "settings": "HOP-92, 48 h, values are per cent of control"}, "[41]": {"system": "CCRF-CEM", "test": "Growth inhibition of human CCRF-CEM cells at 10 uM after 48 hrs by sulforhodamine B assay", "settings": "values are per cent of control"}}}
{"smiles": "COc1ccc(/C(C#N)=C/c2ccc3c(c2)OCCO3)cc1", "values": [{"measurement": "GI50", "setting": "[1]", "result": "> 100", "unit": "µM"}, {"measurement": "growth, % of control at 10 µM", "setting": "[2]", "result": 27.8, "unit": "%"}, {"measurement": "GI50", "setting": "[3]", "result": 35.8, "unit": "µM"}, {"measurement": "GI50", "setting": "[4]", "result": 24.9, "unit": "µM"}, {"measurement": "growth, % of control at 10 µM", "setting": "[5]", "result": 76.7, "unit": "%"}, {"measurement": "GI50", "setting": "[6]", "result": 10.6, "unit": "µM"}, {"measurement": "GI50", "setting": "[7]", "result": 0.51, "unit": "µM"}, {"measurement": "growth, % of control at 10 µM", "setting": "[8]", "result": 80.8, "unit": "%"}, {"measurement": "growth, % of control at 10 µM", "setting": "[9]", "result": 68.4, "unit": "%"}, {"measurement": "growth, % of control at 10 µM", "setting": "[10]", "result": 21.8, "unit": "%"}, {"measurement": "growth, % of control at 10 µM", "setting": "[11]", "result": 24.4, "unit": "%"}, {"measurement": "growth, % of control at 10 µM", "setting": "[12]", "result": 38, "unit": "%"}, {"measurement": "GI50", "setting": "[13]", "result": 3.93, "unit": "µM"}, {"measurement": "growth, % of control at 10 µM", "setting": "[14]", "result": 64.6, "unit": "%"}, {"measurement": "growth, % of control at 10 µM", "setting": "[15]", "result": 77.1, "unit": "%"}, {"measurement": "growth, % of control at 10 µM", "setting": "[16]", "result": 73.2, "unit": "%"}, {"measurement": "GI50", "setting": "[17]", "result": 69.3, "unit": "µM"}, {"measurement": "GI50", "setting": "[18]", "result": 2.76, "unit": "µM"}, {"measurement": "GI50", "setting": "[19]", "result": 8.68, "unit": "µM"}, {"measurement": "growth, % of control at 10 µM", "setting": "[20]", "result": 56.6, "unit": "%"}, {"measurement": "GI50", "setting": "[21]", "result": "> 100", "unit": "µM"}, {"measurement": "GI50", "setting": "[22]", "result": 7.78, "unit": "µM"}, {"measurement": "growth, % of control at 10 µM", "setting": "[23]", "result": 45, "unit": "%"}, {"measurement": "GI50", "setting": "[24]", "result": 37.1, "unit": "µM"}, {"measurement": "GI50", "setting": "[25]", "result": "> 100", "unit": "µM"}, {"measurement": "GI50", "setting": "[26]", "result": 21.7, "unit": "µM"}, {"measurement": "GI50", "setting": "[27]", "result": "> 100", "unit": "µM"}, {"measurement": "growth, % of control at 10 µM", "setting": "[28]", "result": 56.7, "unit": "%"}, {"measurement": "GI50", "setting": "[29]", "result": 4.26, "unit": "µM"}, {"measurement": "GI50", "setting": "[30]", "result": "> 100", "unit": "µM"}, {"measurement": "GI50", "setting": "[31]", "result": "> 100", "unit": "µM"}, {"measurement": "growth, % of control at 10 µM", "setting": "[32]", "result": 41.5, "unit": "%"}, {"measurement": "GI50", "setting": "[33]", "result": "> 100", "unit": "µM"}, {"measurement": "GI50", "setting": "[34]", "result": 21.9, "unit": "µM"}, {"measurement": "GI50", "setting": "[35]", "result": "> 100", "unit": "µM"}, {"measurement": "growth, % of control at 10 µM", "setting": "[36]", "result": 70.9, "unit": "%"}, {"measurement": "GI50", "setting": "[37]", "result": 36.8, "unit": "µM"}, {"measurement": "growth, % of control at 10 µM", "setting": "[38]", "result": 32.2, "unit": "%"}, {"measurement": "GI50", "setting": "[39]", "result": 4.29, "unit": "µM"}, {"measurement": "growth, % of control at 10 µM", "setting": "[40]", "result": 89, "unit": "%"}, {"measurement": "growth, % of control at 10 µM", "setting": "[41]", "result": 58.7, "unit": "%"}]}
